Active and inactive are the calls of the source.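 Rule for the calls, unless noted: active = viability loss from added drug above about 55%, and viability with drug at most 40%, in both replicates (limit read from the data, passing the limit was not always enough); inconclusive = both conditions met in only one replicate; inactive = neither replicate meets both conditions.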

A short description of test [1]: reducers of endogenous Her2 protein level, primary screen, SKBR3 breast tumor cells, AlphaScreen, ATP viability (AID 461;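 active = Her2 level under about 52% in both replicate screens, with viability over 70% of control, limit read from the data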;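 for Her2 level: lower value means less Her2 protein in the cells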;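 for viability: percent of carrier control wells set as 100% viability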). The settings on record: 18-24 h, measured here: SKBR3 viability, ATP luminescence, at 10 µM. A general note: Bead proximity is the source of the signal in Alpha formats.
In test [2] the target is Receptor tyrosine-protein kinase erbB-2 (Homo sapiens) (UniProt P04626). Described as above. As to conditions: 18-24 h, at 10 µM, stronger effect = lower value.
Chain of Receptor tyrosine-protein kinase erbB-2 (Homo sapiens) (P04626 whole entry, looked up): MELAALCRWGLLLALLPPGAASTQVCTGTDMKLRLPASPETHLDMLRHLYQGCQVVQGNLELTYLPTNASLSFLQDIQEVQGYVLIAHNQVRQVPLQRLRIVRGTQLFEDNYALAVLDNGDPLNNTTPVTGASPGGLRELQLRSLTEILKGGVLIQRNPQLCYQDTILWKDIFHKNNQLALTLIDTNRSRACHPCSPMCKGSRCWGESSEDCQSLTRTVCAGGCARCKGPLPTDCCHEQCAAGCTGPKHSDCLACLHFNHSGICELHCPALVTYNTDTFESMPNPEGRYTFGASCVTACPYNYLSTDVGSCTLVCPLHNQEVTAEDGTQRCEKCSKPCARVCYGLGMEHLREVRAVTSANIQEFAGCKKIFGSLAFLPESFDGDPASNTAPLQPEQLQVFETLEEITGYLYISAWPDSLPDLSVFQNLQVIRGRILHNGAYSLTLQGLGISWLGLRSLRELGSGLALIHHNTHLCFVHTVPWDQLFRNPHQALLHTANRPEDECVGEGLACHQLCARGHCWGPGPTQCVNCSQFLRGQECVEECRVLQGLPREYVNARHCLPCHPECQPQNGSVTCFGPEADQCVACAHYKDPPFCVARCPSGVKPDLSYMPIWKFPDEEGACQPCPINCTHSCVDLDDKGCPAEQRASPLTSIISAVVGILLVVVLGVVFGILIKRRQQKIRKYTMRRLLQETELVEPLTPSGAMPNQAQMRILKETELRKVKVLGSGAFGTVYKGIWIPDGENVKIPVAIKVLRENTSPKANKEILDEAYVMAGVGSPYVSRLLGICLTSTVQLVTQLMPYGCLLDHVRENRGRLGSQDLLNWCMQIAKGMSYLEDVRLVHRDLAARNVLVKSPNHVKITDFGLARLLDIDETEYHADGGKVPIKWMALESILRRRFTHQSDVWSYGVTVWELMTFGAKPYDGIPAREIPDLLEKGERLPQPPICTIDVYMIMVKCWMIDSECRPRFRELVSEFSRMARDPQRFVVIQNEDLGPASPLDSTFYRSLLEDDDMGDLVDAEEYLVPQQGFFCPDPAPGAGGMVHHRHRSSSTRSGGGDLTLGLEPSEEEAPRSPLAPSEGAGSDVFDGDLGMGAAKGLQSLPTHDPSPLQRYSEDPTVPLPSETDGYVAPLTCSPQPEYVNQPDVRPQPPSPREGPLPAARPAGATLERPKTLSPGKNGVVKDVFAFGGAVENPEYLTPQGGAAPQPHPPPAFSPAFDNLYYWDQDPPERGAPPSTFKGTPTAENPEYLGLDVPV
Test [3] in a line: SK-BR-3 cell growth inhibitors, pilot screen, 24 h, human (AID 572;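 active = viability at or below 10% of carrier control in both of two separate runs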;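 note: compound exposure lasted between 18 and 24 h rather than exactly 24 h; 100% = carrier-treated control wells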). As to conditions: SK-BR-3 viability, CellTiter-Glo luminescence, at 10 µM, stronger effect = lower value.
The nature of test [4]: HUVEC growth inhibition – cell-based, human, primary screen (AID 575;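 active = viability at or below 30% in both replicate assays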;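 note: 100% = median of untreated cell wells with 0.1% DMSO on each plate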). As to conditions: HUVEC proliferation, CellTiter-Glo luminescence, 72 h; at 10 µM; stronger effect = lower value. The procedure, abridged:
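material = primary HUVEC, no more than 12 passages | input = 1250 cells per well | controls = vehicle and MePR control wells | measured by = CTG luminescence | times = 72 h compound incubation | format = collagen-coated 384-well format | read-out = % viability vs DMSO wells | doses = single 10 µM dose, 0.1% DMSO, from 5x medium stock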

The nature of test [5]: growth inhibitors of H69AR lung tumor, primary screen, human, duplicate replicates (AID 580;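 active = viability at or under a set limit in both replicates, limit being median viability minus 3 SD, cut at about 48% in these data, passing the limit was not always enough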;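 note: 100% = mean luminescence of untreated wells and 0% = no signal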). As to conditions: H69AR lung tumor cells viability, ATP luminescence, 72 h; at 10 µM; stronger effect = lower value.
Test [6] can be described thus: reversal of MRP1-mediated doxorubicin resistance, pilot screen, H69AR cells, doxorubicin co-treatment (AID 601). As to conditions: CellTiter-Glo, 72 h, at 10 µM; for differential viability (reversal): stronger effect = higher value. (Cellular ATP, detected with luciferase, serves as a proxy for viable cell number.)
Test [7] can be described thus: 384-well plate pilot, post-Golgi transport modulator project, inhibition of yeast transport mutant growth (AID 636; in the data active = inhibition above about 31%). The settings on record: absorbance 615 nm, about 18 h, stronger effect = higher value.
The nature of test [8]: growth suppression of yeast trafficking mutant, preliminary HTS, modulators of trafficking downstream of Golgi apparatus project, 1536-format plate, OD 615 nm (AID 637; in the data active = inhibition above about 30%). As to conditions: yeast transport mutant growth, absorbance 615 nm, 18 h; stronger effect = higher value.
The mark [9] stands for this setting: H69AR cells + 2 uM doxorubicin, measured here: viability with 2 uM doxorubicin, stronger effect = lower value.
Where [10] appears, read: H69AR cells, compound alone cytotoxicity.

`O=c1c2ccccc2sn1-c1ccc(S(=O)(=O)N2CCCCC2)cc1`: the viability in test [1] is 91.5%; in test [3], 91.5% (inactive); in test [4] it was 83.9% (inactive); in test [5], 78.1% (inactive); in test [6] (setting [9]), 72.3%; in test [6] (setting [10]) it was 78.1%. In test [2], the Her2 level was 81.5% (inactive). The differential viability (reversal) in test [6] (H69AR cells + 2 uM doxorubicin) was 5.85% (inactive). For the same compound, the inhibition in test [7] is -5.54% (inactive); in test [8], 9.17% (inactive).

`Cc1ccc(S(=O)(=O)C2(C(=O)NC3CCCC3)CC2)cc1`: the viability was 148% in test [1]; 148% (inactive) in test [3]; 104% (inactive) in test [4]; 97.1% (inactive) in test [5]; 87.8% in test [6] (setting [9]); 97.1% in test [6] (setting [10]). Moreover, the Her2 level in test [2] is 87.5% (inactive). Moreover, the differential viability (reversal) in test [6] (H69AR cells + 2 uM doxorubicin) was 9.32% (inactive). In addition, the inhibition in test [7] is -2.34% (inactive); in test [8] it was -2.22% (inactive).

For `N#Cc1nc(-c2ccco2)oc1NCCc1ccccc1`, the viability was 92.5% in test [1]; 92.5% (inactive) in test [3]; 90.6% (inactive) in test [4]; 97.4% (inactive) in test [5]; 82.6% in test [6] (setting [9]); 97.4% in test [6] (setting [10]). Further, in test [2], the Her2 level was 98.5% (inactive). The differential viability (reversal) in test [6] (H69AR cells + 2 uM doxorubicin) was 14.8% (inactive). Moreover, the inhibition in test [7] is -5.58% (inactive); in test [8], -10.5% (inactive).

As to `Cc1ccc(Nc2cc(-n3nc(C)cc3C)ncn2)cc1`, the viability in test [1] was 96.5%; in test [3] it was 96.5% (inactive); in test [4], 70.7% (inactive); in test [5], 74.8% (inactive); in test [6] (setting [9]), 82.6%; in test [6] (setting [10]), 74.8%. Besides, the Her2 level in test [2] was 97% (inactive). Besides, the differential viability (reversal) in test [6] (H69AR cells + 2 uM doxorubicin) is -7.74% (inactive). Further, the inhibition in test [7] is -0.26% (inactive); in test [8], -1.97% (inactive).

With `COc1ccccc1N1CC(O)=C(c2nc3ccccc3c(=O)[nH]2)C1=N`, the viability in test [1] was 116%; in test [3], 116% (inactive); in test [4], 102% (inactive); in test [5] it was 71.7% (inactive); in test [6] (setting [9]), 85.7%; in test [6] (setting [10]), 71.7%. Also, the Her2 level in test [2] was 72% (inactive). In test [6] (H69AR cells + 2 uM doxorubicin), the differential viability (reversal) was -13.9% (inactive). Besides, the inhibition is -4.05% (inactive) in test [7] and 1.59% (inactive) in test [8].

Consider `CCCCc1nc(NCCNC(=O)c2ccco2)c(C#N)c2c1CSC(C)(C)C2`, for which the viability is 84.5% in test [1]; 84.5% (inactive) in test [3]; 78.7% (inactive) in test [4]; 86.7% (inactive) in test [5]; 70.9% in test [6] (setting [9]); 86.7% in test [6] (setting [10]). Moreover, in test [2], the Her2 level is 100% (inactive). Further, in test [6] (H69AR cells + 2 uM doxorubicin), the differential viability (reversal) is 15.8% (inactive). Moreover, the results for the inhibition in test [7] and in test [8] were -5.2% (inactive) and -7.38% (inactive), respectively.

As for `CCOc1ccc(-n2cc(C(=O)Nc3cccc(C)n3)c3cc(OC)c(OC)cc3c2=O)cc1`, the viability in test [1] was 110%; in test [3], 110% (inactive); in test [4] it was 71.8% (inactive); in test [5], 64.4% (inactive); in test [6] (setting [9]), 76.2%; in test [6] (setting [10]), 64.4%. Also, the Her2 level in test [2] was 91% (inactive). The differential viability (reversal) in test [6] (H69AR cells + 2 uM doxorubicin) is -11.8% (inactive). In addition, the inhibition in test [7] was -5.47% (inactive); in test [8] it was 4.43% (inactive).

In the case of `CCCCOCCCNC(=O)c1ccccc1OCC`, the viability in test [1] was 89%; in test [3], 89% (inactive); in test [4], 108% (inactive); in test [5] it was 87.8% (inactive); in test [6] (setting [9]), 78.2%; in test [6] (setting [10]), 87.8%. Moreover, the Her2 level in test [2] was 88.5% (inactive). In test [6] (H69AR cells + 2 uM doxorubicin), the differential viability (reversal) was 9.53% (inactive). In addition, the inhibition in test [7] was -3.72% (inactive); in test [8], -4.67% (inactive).

With `O=C(Cn1ncc2ccccc21)N1CCN(c2cccc(C(F)(F)F)c2)CC1`, the viability in test [1] was 89.5%; in test [3], 89.5% (inactive); in test [4], 93.4% (inactive); in test [5], 87.1% (inactive); in test [6] (setting [9]), 94.1%; in test [6] (setting [10]), 87.1%. For the same compound, the Her2 level in test [2] is 94.5% (inactive). The differential viability (reversal) in test [6] (H69AR cells + 2 uM doxorubicin) was -6.95% (inactive). The inhibition in test [7] is -5.87% (inactive); in test [8], -1.97% (inactive).

Regarding `Cc1c(Br)c(C(F)(F)F)nn1CC(=O)NCCN1CCOCC1`, the viability in test [1] was 122%; in test [3], 122% (inactive); in test [4], 108% (inactive); in test [5], 96.6% (inactive); in test [6] (setting [9]) it was 86.3%; in test [6] (setting [10]), 96.6%. For the same compound, the Her2 level in test [2] is 100% (inactive). The differential viability (reversal) in test [6] (H69AR cells + 2 uM doxorubicin) is 10.3% (inactive). The figures for the inhibition in test [7] and in test [8] were -6.27% (inactive) and 2.1% (inactive), respectively.

In the case of `COc1cccc(-c2csc3nnc(SCC(=O)c4ccc(NC(C)=O)cc4)n23)c1`, the viability in test [1] was 108%; in test [3], 108% (inactive); in test [4], 92% (inactive); in test [5], 90% (inactive); in test [6] (setting [9]), 99.8%; in test [6] (setting [10]) it was 90%. The Her2 level in test [2] is 106% (inactive). Besides, the differential viability (reversal) in test [6] (H69AR cells + 2 uM doxorubicin) is -9.79% (inactive). The inhibition is -4.42% (inactive) in test [7] and -0.66% (inactive) in test [8].

With `O=C1C2CCCN2C(c2ccc(Cl)cc2)N1c1nccs1` (stereo not given), the viability was 99% in test [1]; 99% (inactive) in test [3]; 86.5% (inactive) in test [4]; 97.4% (inactive) in test [5]; 90.2% in test [6] (setting [9]); 97.4% in test [6] (setting [10]). Also, the Her2 level in test [2] is 77% (inactive). The differential viability (reversal) in test [6] (H69AR cells + 2 uM doxorubicin) was 7.26% (inactive). The inhibition in test [7] is -2.24% (inactive); in test [8], -1.94% (inactive).

As for `O=C(CNS(=O)(=O)c1ccc(Br)s1)N1CCCC1`, the viability in test [1] was 118%; in test [3], 118% (inactive); in test [4], 98.7% (inactive); in test [5] it was 99.9% (inactive); in test [6] (setting [9]), 90.1%; in test [6] (setting [10]), 99.9%. The Her2 level in test [2] was 115% (inactive). In addition, the differential viability (reversal) in test [6] (H69AR cells + 2 uM doxorubicin) was 9.79% (inactive). Further, the inhibition was -2.11% (inactive) in test [7] and 6.89% (inactive) in test [8].

On to `O=C(c1ccccc1)c1ccc2nc[nH]c2c1`, for which the viability in test [1] was 96.5%; in test [3], 96.5% (inactive); in test [4] it was 75.4% (inactive); in test [5] it was 102% (inactive); in test [6] (setting [9]), 117%; in test [6] (setting [10]), 102%. Also, in test [2], the Her2 level is 89.5% (inactive). In addition, the differential viability (reversal) in test [6] (H69AR cells + 2 uM doxorubicin) was -15.3% (inactive). Also, the inhibition was 0.26% (inactive) in test [7] and 3.06% (inactive) in test [8].

Take `CCN(CC)c1ccc(/C=N/n2nnnc2N)c(O)c1`: the viability in test [1] is 119%; in test [3], 119% (inactive); in test [4] it was 57.6% (inactive); in test [5] it was 14.4% (active); in test [6] (setting [9]) it was 57.2%; in test [6] (setting [10]) it was 14.4%. Besides, the Her2 level in test [2] is 80% (inactive). The differential viability (reversal) in test [6] (H69AR cells + 2 uM doxorubicin) is -42.7% (inactive). The inhibition in test [7] was 0.52% (inactive); in test [8] it was -1.15% (inactive).

`CCOC(=O)c1c(NC(=O)c2cccs2)sc2c1CCN(C(=O)OCC)C2`: the viability in test [1] was 174%; in test [3], 174% (inactive); in test [4] it was 6.86% (active); in test [5] it was 23.3% (active); in test [6] (setting [9]), 25.5%; in test [6] (setting [10]), 23.3%. Moreover, in test [2], the Her2 level is 13% (active). For the same compound, the differential viability (reversal) in test [6] (H69AR cells + 2 uM doxorubicin) was -2.25% (inactive). The inhibition in test [7] was 0.39% (inactive); in test [8] it was -1.8% (inactive).

One may read the viability as a read-out of living cells in per cent, often relative to untreated cells. Usually inhibition stands for the relative decrease from the control value, in per cent.

The values above are taken from PubChem BioAssay.
